Measurements reported in ChEMBL document CHEMBL4339225, “Self-assembling Releasable Thiocolchicine-Diphenylbutenylaniline Conjugates” (ACS Med Chem Lett, 2019).

Columns and labels:
[1] = Drug level treated with 9-[4-(1,2-Diphenyl-but-1-enyl)-phenylcarbamoyl]-nonanoic acid 3-{2-acetoxy-5-[((S)-1,2,3-trimethoxy-10-methylsulfanyl-9-oxo-5,6,7,9-tetrahydro-benzo[a]heptalen-7-ylcarbamoyl)-methylcarbamoyloxymethyl]-phenyl}-propyl ester assessed as porcine pancreas lipase type 2-mediated compound formation in presence of pH 7 phosphate buffer by reversed-phase HPLC; type: ADME, Sus scrofa; details: pig
Summary of the method: (§1)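 Analytical-scale incubation was run overnight in 15:85 DMSO/phosphate buffer (20 mM, pH 7) with 1% n-BuOH and porcine pancreatic lipase. Starting-material hydrolysis and released products were quantified by reversed-phase HPLC.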

[2] = Drug level treated with 4-{3-[4-(1,2-Diphenyl-but-1-enyl)-phenylcarbamoyl]-propyldisulfanyl}-butyric acid 3-{2-acetoxy-5-[((S)-1,2,3-trimethoxy-10-methylsulfanyl-9-oxo-5,6,7,9-tetrahydro-benzo[a]heptalen-7-ylcarbamoyl)-methylcarbamoyloxymethyl]-phenyl}-propyl ester assessed as Celite-supported formulation of Pseudomonas cepacia lipase PS-mediated compound formation in presence of pH 7 phosphate buffer by reversed-phase HPLC; type: ADME
HeLa = test: Antiproliferative activity against human HeLa cells assessed as reduction in cell number incubated for 72 hrs; type: functional
HepG2 = test: Antiproliferative activity against human HepG2 cells assessed as reduction in cell number incubated for 72 hrs; type: functional; details: HepG2, 72 h
[3] = Drug metabolism assessed as Celite-supported formulation of Pseudomonas cepacia lipase PS-mediated 4-((4-(4-(1,2-diphenylbut-1-enyl)phenylamino)-4-oxobutyl)disulfanyl)butanoic acid formation in presence of pH 7 phosphate buffer by reversed-phase HPLC; type: ADME
[4] = Self-assembling property assessed as zeta potential by dynamic light scattering method; type: physicochemical
[5] = Colloidal stability of the compound in nanoparticle form in Ph 7 PBS at 0.5 mg/mL in presence of 10 to 100 mM KCl; type: physicochemical; details: buffer
Summary of the method: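 Nanoparticles were held at 0.5 mg/mL in PBS buffered to pH 7.4, with KCl at 0, 10, 25, 50 and 100 mM. Zeta potential and hydrodynamic diameter were recorded at each ionic strength.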

[6] = Drug metabolism assessed as Celite-supported formulation of Pseudomonas cepacia lipase PS-mediated 2-Amino-N-((S)-1,2,3-trimethoxy-10-methylsulfanyl-9-oxo-5,6,7,9-tetrahydro-benzo[a]heptalen-7-yl)-acetamide trifluoroacetic acid formation in presence of pH 7 phosphate buffer by reversed-phase HPLC; type: ADME
[7] = Colloidal stability of the compound in nanoparticle form at 0.5 mg/mL at acidic pH conditions; type: physicochemical
Summary of the method: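 Zeta potential was measured against pH at 0.5 mg/mL nanoparticle concentration and fixed ionic strength (1 mM KCl). pH was adjusted across 2–12 with 0.1 M NaOH or HCl. Hydrodynamic diameter was also followed over the same range.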

[8] = Stability assessed as Celite-supported formulation of Pseudomonas cepacia lipase PS-mediated drug hydrolysis in presence of pH 7 phosphate buffer by reversed-phase HPLC; type: ADME; details: read-out: Drug degradation
MCF7 = test: Antiproliferative activity against human MCF7 cells assessed as reduction in cell number incubated for 72 hrs; type: functional; details: MCF7, 72 h
[9] = Self-assembling property assessed as hydrodynamic diameter by dynamic light scattering method; type: physicochemical
[10] = Self-assembling property assessed as polydispersity index by dynamic light scattering method; type: physicochemical
[11] = Stability assessed as porcine pancreas lipase type 2-mediated drug hydrolysis in presence of pH 7 phosphate buffer by reversed-phase HPLC; type: ADME, Sus scrofa; details: pig, porcine pancreas lipase type 2, pH 7; read-out: Drug degradation; summary of the method: as §1
[12] = Drug metabolism assessed as porcine pancreas lipase type 2-mediated 10-(4-(1,2-diphenylbut-1-enyl)phenylamino)-10-oxodecanoic acid formation in presence of pH 7 phosphate buffer by reversed-phase HPLC; type: ADME, Sus scrofa; details: pig; summary of the method: as §1

GI50 (HeLa) [µM]	GI50 (HepG2) [µM]	Drug metabolism [3]	Activity [4] [mV]	Stability [5]	Drug metabolism [6]	Stability [7]	metabolised [8] [%]	GI50 (MCF7) [µM]	Activity [9] [nm]	Activity_index [10]	metabolised [11] [%]	Drug metabolism [12]	SMILES	Drug uptake [1]	Drug uptake [2]
–	–	–	–	–	–	–	–	–	–	–	–	–	COc1cc2c(c(OC)c1OC)-c1ccc(SC)c(=O)cc1[C@@H](NC(=O)CN)CC2	Active	Active
> 30	28.2	–	–	–	–	–	–	–	–	–	–	–	CC/C(=C(\c1ccccc1)c1ccc(N)cc1)c1ccccc1	Active	Active
2.8	> 30	Metabolite_Detected	-46.47	Stable	Metabolite_Detected	Unstable	88	0.71	344	0.147	–	–	CC/C(=C(\c1ccccc1)c1ccc(NC(=O)CCCSSCCCC(=O)OCCCc2cc(COC(=O)NCC(=O)N[C@H]3CCc4cc(OC)c(OC)c(OC)c4-c4ccc(SC)c(=O)cc43)ccc2OC(C)=O)cc1)c1ccccc1	–	–
4.2	> 30	–	-33.51	Stable	–	Unstable	–	0.87	412.9	0.17	85	Metabolite_Detected	CC/C(=C(\c1ccccc1)c1ccc(NC(=O)CCCCCCCCC(=O)OCCCc2cc(COC(=O)NCC(=O)N[C@H]3CCc4cc(OC)c(OC)c(OC)c4-c4ccc(SC)c(=O)cc43)ccc2OC(C)=O)cc1)c1ccccc1	–	–
> 30	> 30	–	–	–	–	–	–	> 30	–	–	–	–	CC/C(=C(\c1ccccc1)c1ccc(NC(=O)CCCSSCCCC(=O)O)cc1)c1ccccc1	–	–
> 30	25.6	–	–	–	–	–	–	> 30	–	–	–	–	CC/C(=C(\c1ccccc1)c1ccc(NC(=O)CCCCCCCCC(=O)O)cc1)c1ccccc1	Active	–
